In brackets after ≈: the same amount, converted by molar mass. Activity calls are given as the source filed them. The rule behind the calls is not given here.
How the values were obtained:
Escherichia coli = assay: Antibacterial activity against tolC deficient Escherichia coli LBB925; type: functional
How it was run: (§1)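 MIC by broth dilution following NCCLS standard M7-A4 for aerobically growing bacteria, reported in µg/mL. Strains were S. aureus RN4220, tolC-deficient hypersusceptible E. coli LBB925, and permeability-barrier-deficient P. aeruginosa Z61.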

Pseudomonas aeruginosa = assay: Antibacterial activity against permeability barrier deficient Pseudomonas aeruginosa Z61; type: functional; how it was run: as §1
HeLa [1] = assay: Cytotoxicity against HeLa cells by MTS assay at 12.5 uM measured as percentage survival; type: functional, Homo sapiens
How it was run: (§2)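 HeLa cells were exposed to the compound at three concentrations (12.5, 25 and 50 µM). Viability was read by MTS assay and expressed as % survival.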

HeLa [2] = assay: Cytotoxicity against HeLa cells by MTS assay at 50 uM measured as percentage survival; type: functional, Homo sapiens; how it was run: as §2
Staphylococcus aureus [3] = assay: Antibacterial activity against Staphylococcus aureus RN4220; type: functional; how it was run: as §1
Replicative DNA helicase = molecular target: T1, Replicative DNA helicase (Pseudomonas aeruginosa (strain ATCC 15692 / PAO1 / 1C / PRS 101 / LMG12228), UniProt Q9HUN3); assay: Inhibition of Pseudomonas aeruginosa DnaB helicase
T1 sequence (Q9HUN3 whole entry): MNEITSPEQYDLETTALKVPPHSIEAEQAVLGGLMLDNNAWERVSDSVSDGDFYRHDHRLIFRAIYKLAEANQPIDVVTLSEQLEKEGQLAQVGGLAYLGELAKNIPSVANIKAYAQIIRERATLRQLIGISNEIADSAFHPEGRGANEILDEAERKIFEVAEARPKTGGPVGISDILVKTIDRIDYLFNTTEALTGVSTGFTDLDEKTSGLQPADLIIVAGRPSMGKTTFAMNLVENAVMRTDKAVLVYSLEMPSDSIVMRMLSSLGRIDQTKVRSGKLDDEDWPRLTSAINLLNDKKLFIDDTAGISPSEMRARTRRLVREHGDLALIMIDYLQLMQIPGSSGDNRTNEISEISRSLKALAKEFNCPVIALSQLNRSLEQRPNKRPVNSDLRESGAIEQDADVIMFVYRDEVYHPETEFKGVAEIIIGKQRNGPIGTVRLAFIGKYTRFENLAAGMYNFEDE

HeLa [4] = assay: Cytotoxicity against HeLa cells by MTS assay at 25 uM measured as percentage survival; type: functional, Homo sapiens; how it was run: as §2
Staphylococcus aureus [5] = assay: Antibacterial activity against Staphylococcus aureus infected in mouse at 0.2 mL; type: functional, organism-based

SMILES | MIC (Escherichia coli) [µg/mL] | MIC (Pseudomonas aeruginosa) [µg/mL] | Activity (HeLa [1]) [%] | Activity (HeLa [2]) [%] | MIC (Staphylococcus aureus [3]) [µg/mL] | IC50 (Replicative DNA helicase) [µM] | Activity (HeLa [4]) [%] | Activity (Staphylococcus aureus [5])
OCCN1CCN(c2nc(Nc3ccc(F)cc3)nc(Nc3ccc(F)cc3)n2)CC1 | 32 (≈ 74.9 µM) | > 128 | 101 | 51 | 64 (≈ 150 µM) | 23 | 104 | –
CC(=O)c1ccc(Nc2nc(Nc3ccc(Br)cc3)nc(Nc3ccc(Br)cc3)n2)cc1 | > 64 | > 64 | – | – | > 64 | 6 | – | –
c1ccc(Nc2nc(NCCN3CCOCC3)nc(Nc3ccccc3)n2)cc1 | – | – | – | – | – | > 100 | – | –
Fc1ccc(Nc2nc(NCCN3CCOCC3)nc(Nc3ccc(F)c(F)c3)n2)cc1F | 16 (≈ 34.5 µM) | > 128 | 101 | 47 | 16 (≈ 34.5 µM) | 19 | 91 | –
Clc1ccc(Nc2nc(NCCN3CCOCC3)nc(Nc3ccccc3)n2)cc1 | 16 (≈ 37.6 µM) | > 128 | 98 | 14 | 64 (≈ 150 µM) | 65 | 74 | –
CN1CCN(c2nc(Nc3ccc(F)cc3)nc(Nc3ccc(F)cc3)n2)CC1 | 16 (≈ 40.3 µM) | > 128 | 100 | 11 | 32 (≈ 80.5 µM) | 22 | 64 | –
OCCN1CCN(c2nc(Nc3ccc(F)c(F)c3)nc(Nc3ccc(F)c(F)c3)n2)CC1 | 16 (≈ 34.5 µM) | > 128 | 80 | 47 | 16 (≈ 34.5 µM) | 18 | 91 | –
Clc1ccc(Nc2nc(NCCN3CCOCC3)nc(Nc3ccc(Cl)cc3)n2)cc1 | > 128 | > 128 | 103 | 6 | 4 (≈ 8.69 µM) | 20 | 90 | inactive
COc1ccc(Nc2nc(NCCN3CCOCC3)nc(Nc3ccc(OC)cc3)n2)cc1 | – | – | – | – | – | > 100 | – | –
Clc1cccc(Nc2nc(Nc3cccc(Cl)c3)nc(Nc3cccc(Cl)c3)n2)c1 | > 128 | > 128 | 74 | 64 | > 128 | 31 | 83 | –
Fc1ccc(Nc2nc(NCCN3CCOCC3)nc(Nc3ccc(F)cc3)n2)cc1 | – | – | – | – | – | > 100 | – | –
O=[N+]([O-])c1ccc(Nc2nc(NCCN3CCOCC3)nc(Nc3ccc(Cl)cc3)n2)cc1 | > 128 | > 128 | 78 | 10 | 4 (≈ 8.49 µM) | 5 | 19 | inactive
Fc1ccc(Nc2nc(Nc3ccc(F)c(F)c3)nc(N3CCN(CCOc4ccccc4)CC3)n2)cc1F | > 128 | > 128 | 97 | 99 | > 128 | 5 | 100 | –
Fc1ccc(Nc2nc(Nc3ccc(F)c(F)c3)nc(N3CCN(Cc4ccccc4)CC3)n2)cc1F | > 128 | > 128 | 96 | 97 | > 128 | 6 | 99 | –
CC(C)CN1CCN(c2nc(Nc3ccc(F)c(F)c3)nc(Nc3ccc(F)c(F)c3)n2)CC1 | > 128 | > 128 | 99 | 86 | 4 (≈ 8.41 µM) | 5 | 99 | –
